Sampled rows, rich in hits. Any-hit rate of the full collection: about 3.8%.
RAM network inh: blocks the yeast RAM network | S. cerevisiae dse1pr::URA3 reporter, 5-FOA growth OD615, 2 d; analog-sensitive cbk1-as2 kinase mutant strain | inhibition, % at 50 µM | 190,000 compounds, 1.8% hits | AID 868;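 active means inhibition above a set limit, 3 SD over mean compound inhibition, cut at about 8.4% in these data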;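 further: 0% = DMSO-only wells with no growth and 100% = 10 µM 1-NA-PP1 full growth; inhibition rescues growth on 5-FOA so higher OD means more RAM inhibition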
Yeast life ext: extends the lifespan of yeast; S. cerevisiae growth with nicotinamide, OD615; deaD strain in restrictive glucose medium; inhibition of the nicotinamide effect, % at 10 µM; 130,000 compounds, 0.68% hits;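 active means inhibition above a set limit, placed 3 SD over the median of all compounds, cut at about 26% in these data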;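 further: 0% = nicotinamide-treated wells and 100% = cells grown without nicotinamide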
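System: DeaD-strain S. cerevisiae / Buffer or medium: CSMM-D, restrictive glucose (dextrose) synthetic minimal medium / Probe or stimulus: nicotinamide, 1.5 mM, co-present with compound / Compound: one concentration, 10 µM, DMSO 0.25% / Incubation: 48 h compound exposure at 30 °C, humidified / Technique: optical density (absorbance) at 615 nm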
Measles CPE: protection of cells from measles virus | Measles virus-infected cells, CPE protection, absorbance | protection (pct of control), % at 4 µM | 140,000 compounds, 1.5% hits; in the data active means protection mostly above about 24%, no sharp cut-off; inactive means mostly below about 26%
BB579 growth dn: reduces growth of yeast BB579 in restrictive medium | S. cerevisiae BB579 growth, OD615, 48 h | 140,000 compounds, 0.51% hits | inhibition, % at 10 µM | AID 804;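 active means inhibition above a set limit, 3 SD over the mean compound inhibition, cut at about 44% in these data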
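Assay system – yeast BB579 (DeaD) · Dosing – single compound dose of 10 µM, 0.25% DMSO final · Detection – OD615 turbidity measurement · Buffer or medium – CSMM-D restrictive synthetic medium containing dextrose (glucose) · Benchmarks – positive control amphotericin B 10 µg/mL · Incubation – 48 h exposure, 30 °C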
An asterisk follows results filed as active; nt = no result shown.

SMILES | RAM network inh | Yeast life ext | Measles CPE | BB579 growth dn
O=C1C2C3C=CC(C3)C2C(=O)N1Cc1ccc(CN2C(=O)C3C4C=CC(C4)C3C2=O)cc1 (stereo not drawn) | 3 | -7 | 38* | -16
COc1ccc(/C=C2\CCOC2=O)cc1 | 1 | -31 | 7 | 10
Cn1nc(C(=O)NC2CCCc3ccccc32)ccc1=O (stereo not drawn) | 0 | nt | nt | nt
O=C(NC1CCCC1)C(c1ccncc1)N(Cc1ccccc1)C(=O)Cc1cccs1 (stereo not drawn) | 1 | -22 | 7 | -42
COC(=O)/C=C1\SC(N2CCOCC2)=C(c2ccc(OC)cc2)C1=O | 0 | nt | nt | nt
O=C(NCc1ccc2c(c1)OCO2)c1ccc(CSCc2ccc(Cl)cc2)o1 | 7 | 6 | 19 | -32
O=C(CCNc1cc(Cl)cc(Cl)c1)c1cccs1 | -1 | -28 | 45* | -42
CC1=Nn2c(nnc2-c2n[nH]c3c2CCC3)SC1 | 0 | 4 | 32 | -63
CCc1ccc(/C=N/NC(=S)NCCc2ccccc2)cc1 | 8.5* | 14 | 3 | -29
Cc1ccc(N2C(=O)C3C(C2=O)N2C(c4cccs4)C4C(=O)N(c5ccc(C)cc5)C(=O)C4N2C3c2cccs2)cc1 (stereo not drawn) | 8.6* | 1 | 10 | -11
Cc1ccc(NC(=S)NNC(=O)c2c(Cl)c(C)nn2C)cc1 | 0 | -5 | 9 | -61
CCOc1ccc(N(C)S(=O)(=O)c2ccc3[nH]cc(C(=O)NCC4CCCO4)c(=O)c3c2)cc1 (stereo not drawn) | 11* | -6 | 2 | -13
Cc1cc(Cl)ccc1OCc1cn2cccnc2n1 | 0 | nt | nt | nt
O=C(C1=C(O)/C(=C/c2ccc(O)cc2)CCC1)C(F)(F)F | -2 | nt | 19 | 100*
COC(=O)c1cc2ccc(OC)c(OC)c2c(=O)s1 | 1 | -8 | 24* | 33
CCCNC(=O)NC(=O)CSc1nc2cc(C(=O)OC)ccc2c(=O)n1-c1ccccc1 | 5 | -8 | 26* | -27
O=C(C/C=N/OCc1ccccc1F)c1cnc(-c2ccc(Cl)cc2)s1 | 7 | -10 | 7 | -26
CCc1cc2ccc(C)cc2nc1SCC(=O)Nc1cc(OC)c(OC)cc1C(=O)O | -1 | 3 | 1 | -42
CCOc1cc(C2/C(=C(/O)c3ccc(OC(C)C)cc3)C(=O)C(=O)N2CCCOC)ccc1O (stereo not drawn) | 8.5* | -15 | nt | -71
C/C(=N\NC(=O)c1cc(-c2ccc(C)s2)[nH]n1)c1ccco1 | 3 | -5 | 26 | -50
COc1ccc(/C=N/NC(=O)c2cccc(NC(C)=O)c2)c(C(=O)O)c1OC | 1 | nt | nt | nt
CCN(CC)CCn1c(=S)[nH]c2ccc(Br)cc2c1=O | 1 | nt | nt | nt
CC1CCCN(S(=O)(=O)c2coc(C(N)=O)c2)C1 (stereo not drawn) | -1 | -5 | 10 | -18
COc1ccc(S(=O)(=O)N2CCc3ccccc32)cc1C(=O)NCCc1ccccn1 | 0 | nt | nt | nt
O=C(NC1=NCCS1)C1Cc2ccccc2CN1C(=O)c1ccccc1 (stereo not drawn) | 0 | -4 | 29* | -41
SMILES | RAM network inh | Yeast life ext | Measles CPE | BB579 growth dn
CCOC(=O)c1c(NC(=O)CSc2nnc(C)s2)sc2c1CCCCC2 | 5 | 10 | 9 | -4
O=C(NC1CCCC1)C(c1ccsc1)N(Cc1ccccc1)C(=O)Cc1cccs1 (stereo not drawn) | 7 | -18 | 63* | -20
COc1ccc(N(C)C(=S)Nc2ccc3nc(C)c(C)nc3c2)cc1 | 0 | 43* | 12 | 5
N#Cc1c(NC(=O)C2CC(Cl)=CCC2C(=O)O)sc2c1CCCC2 (stereo not drawn) | 0 | nt | nt | nt
CCSc1ncc(/C=N/Nc2ccc(Cl)cc2)n1C | -1 | -9 | 0 | 95*
COC(=O)c1sc(=S)n(-c2ccccc2OC)c1N | 1 | -18 | 44* | -42
CC1=C(C)/C(=N\OS(=O)(=O)c2ccc(C)cc2)C=CC1=O | 0 | -10 | 1 | 99*
COc1ccc(C2=NOC(C(=O)NCc3ccccc3)C2)cc1 (stereo not drawn) | 3 | -21 | 3 | -32
Cc1cc2nc(C)n(CCCNC(=O)Nc3cccc4ccccc34)c2cc1C | 1 | -12 | 5 | -18
CCCC(=O)n1nc(-c2cccnc2)nc1NCc1ccccc1 | 0 | nt | nt | nt
CCOC(=O)c1c(N2C(=O)Nc3ccccc3N2O)sc2c1CCCC2 | 2 | 30* | 20 | -31
Cc1cc(NC(=O)CSc2ncccc2C(=O)O)no1 | 2 | nt | nt | nt
O=[N+]([O-])c1cc(/C=N/O)ccc1SCc1ccccc1 | 4 | -8 | 75* | -28
Cc1ccc(S(=O)(=O)N(C)CCCC(=O)NC(C)(C)C)cc1 | 0 | nt | nt | nt
CC(=O)c1ccc(NC(=O)Nc2ccc3c(c2)N(C)C(=O)CS3)cc1 | 2 | -3 | 14 | -8
Nc1nc(CN2CCN(c3ccccc3)CC2)nc(N2CCCc3ccccc32)n1 | 1 | 4 | 87* | -35
FC(F)(F)c1nc(N2CCCC2)ncc1-c1nnnn1-c1ccccc1 | 0 | 1 | 62* | 10
CCOC(=O)c1c(NC(=O)CSc2nnc(C)s2)sc2c1CCC(C)C2 (stereo not drawn) | 8.9* | nt | 7 | -26
O=C(CSc1nc2ccccc2n1-c1ccccc1)Nc1ncc(Cl)cc1Cl | 0 | -3 | 53* | -14
CCCCNC(=O)CSc1nc2ccsc2c(=O)n1CCCC(=O)NCCc1ccc(S(N)(=O)=O)cc1 | 3 | nt | nt | nt
O=C(NCc1ccccc1)c1cccc(COc2ccccc2Cl)c1 | 8.6* | -12 | 17 | -27
O=C(NC(=S)Nc1cccc(C(F)(F)F)c1)c1csnn1 | -1 | nt | nt | nt
CC1=CC(=O)C=C(C)C1=NOS(=O)(=O)c1ccccc1 | -2 | -28 | 4 | 100*
O=C1C(C2=C(O)c3ccccc3C2=O)=Nc2ccccc21 | 3 | 45* | 17 | -9
O=C(/C=C/c1cccc(Br)c1)N1CCN(c2ccccn2)CC1 | 1 | nt | nt | nt
SMILES | RAM network inh | Yeast life ext | Measles CPE | BB579 growth dn
O=C(C/C=N/OCc1ccc(F)cc1Cl)c1cnc(-c2ccccc2)s1 | 9.7* | 7 | 14 | -12
CCCCCc1c(C)nc(NCc2ccccc2)[nH]c1=O | 5 | -2 | 37* | -49
O=c1oc2cc(OCc3c(F)cccc3Cl)ccc2cc1-c1ccccn1 | 4 | -3 | 46* | -50
O=C(O)c1cc2c([nH]c1=O)CCCC2 | 2 | -10 | 20 | -30
COc1cc(/C=C2\C(=O)ON=C2c2ccccc2)cc(Cl)c1O | -1 | nt | nt | nt
CCOC(=O)/C(=C\Nc1ccccc1C(F)(F)F)Sc1ncc(C(F)(F)F)cc1Cl | 10.0* | 11 | 13 | -33
CCc1c(C)c(C#N)c2nc3ccccc3n2c1NCc1ccccn1 | 2 | nt | nt | nt
COc1ccc(-c2nnc(SCc3ccccc3F)o2)cc1 | 2 | -19 | 0 | -48
Cc1ccc(/C=N/NC(=O)c2ccco2)s1 | 0 | -9 | 16 | 8
O=C(NCC1CCCO1)c1ccc(OC2CCN(C(=O)C3CC3)CC2)cc1 (stereo not drawn) | 1 | nt | nt | nt
COC(=O)c1cccc(NC(=O)CSc2nc3cccnc3n2C)c1 | 8 | -15 | 63* | -8
